# ChEMBL document CHEMBL1150331, “Preparation of piperazine derivatives as 5-HT7 receptor antagonists” (Bioorg Med Chem, 2008)
# Columns and labels:
# [1] = molecular target: T1, 5-hydroxytryptamine receptor 1A (Homo sapiens, UniProt P08908); assay: Displacement of [3H]8-OH-DPAT from human recombinant 5HT1A receptor expressed in CHOK1 cell membrane; assay type: cell membranes, CHO-K1
# T1 sequence (P08908 whole entry): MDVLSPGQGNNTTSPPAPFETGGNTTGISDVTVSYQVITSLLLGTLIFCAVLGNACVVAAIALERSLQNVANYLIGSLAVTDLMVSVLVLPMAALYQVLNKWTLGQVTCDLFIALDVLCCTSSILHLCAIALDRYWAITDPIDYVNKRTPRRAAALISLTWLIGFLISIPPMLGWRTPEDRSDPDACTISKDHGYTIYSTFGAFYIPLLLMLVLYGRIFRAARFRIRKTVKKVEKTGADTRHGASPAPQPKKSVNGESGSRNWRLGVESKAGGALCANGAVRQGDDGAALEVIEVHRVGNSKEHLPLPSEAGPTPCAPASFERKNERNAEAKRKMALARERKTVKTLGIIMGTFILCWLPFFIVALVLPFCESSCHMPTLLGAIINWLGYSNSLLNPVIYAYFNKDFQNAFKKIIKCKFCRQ
# Procedure, shortened: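 Radioligand 0.5 nM [3H]8-OH-DPAT with receptor membranes in 0.25 mL 50 mM Tris·HCl pH 7.4, 1 mM EDTA, 2.5 mM MgCl2. Incubated 30 min at 37 °C. Stopped by rapid filtration on GF/C filters presoaked in 0.3% polyethylenimine, then scintillation counted. Nonspecific binding defined with methiothepin.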
# [2] = molecular target: 5-hydroxytryptamine receptor 2A (Homo sapiens, UniProt P28223); assay: Displacement of [3H]ketanserin from human recombinant 5HT2A receptor expressed in CHOK1 cell membrane; assay type: cell membranes, CHO-K1
# Chain of 5-hydroxytryptamine receptor 2A (P28223 whole entry): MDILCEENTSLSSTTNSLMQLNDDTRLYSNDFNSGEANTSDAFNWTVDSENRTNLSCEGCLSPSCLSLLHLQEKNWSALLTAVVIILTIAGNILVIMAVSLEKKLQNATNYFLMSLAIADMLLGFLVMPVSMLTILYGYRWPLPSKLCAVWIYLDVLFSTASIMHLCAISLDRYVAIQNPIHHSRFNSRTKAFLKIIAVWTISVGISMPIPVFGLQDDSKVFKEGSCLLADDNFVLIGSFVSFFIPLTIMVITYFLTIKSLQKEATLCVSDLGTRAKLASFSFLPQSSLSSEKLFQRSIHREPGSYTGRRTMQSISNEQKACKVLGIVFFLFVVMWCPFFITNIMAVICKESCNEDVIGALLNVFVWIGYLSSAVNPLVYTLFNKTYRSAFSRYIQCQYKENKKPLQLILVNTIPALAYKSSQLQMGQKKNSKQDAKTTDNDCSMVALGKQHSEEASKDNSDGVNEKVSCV
# Procedure, shortened: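 Frozen membranes with 1 nM [3H]ketanserin in 50 mM Tris·HCl pH 7.4. Incubated 15 min at 37 °C. Harvested onto GF/C filters presoaked in 0.05% Brij. Nonspecific binding defined with mianserin.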
# [3] = molecular target: T2, 5-hydroxytryptamine receptor 2C (Homo sapiens, UniProt P28335); assay: Displacement of [3H]mesulergine from human recombinant 5HT2C receptor expressed in CHOK1 cell membrane; assay type: cell membranes, CHO-K1
# T2 sequence (P28335 whole entry): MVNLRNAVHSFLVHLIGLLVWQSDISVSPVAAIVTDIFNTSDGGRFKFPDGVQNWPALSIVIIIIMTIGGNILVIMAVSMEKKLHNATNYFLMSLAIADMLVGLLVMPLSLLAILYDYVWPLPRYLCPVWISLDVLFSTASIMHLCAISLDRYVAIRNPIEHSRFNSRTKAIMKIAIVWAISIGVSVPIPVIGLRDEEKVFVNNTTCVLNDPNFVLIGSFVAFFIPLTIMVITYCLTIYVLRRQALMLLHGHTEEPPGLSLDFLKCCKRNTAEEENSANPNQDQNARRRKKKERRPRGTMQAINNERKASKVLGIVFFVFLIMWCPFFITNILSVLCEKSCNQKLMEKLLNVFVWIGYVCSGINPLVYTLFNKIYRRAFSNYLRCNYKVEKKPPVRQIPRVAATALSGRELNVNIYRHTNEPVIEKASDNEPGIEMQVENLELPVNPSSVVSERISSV
# Procedure, shortened: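 Frozen membranes with 1 nM [3H]mesulergine in 50 mM Tris·HCl pH 7.7 containing 0.1% ascorbic acid and pargyline. Incubated 30 min at 37 °C. Stopped by rapid filtration through GF/C filters presoaked in 1% BSA. Nonspecific binding defined with mianserin.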
# [4] = molecular target: 5-hydroxytryptamine receptor 6 (Homo sapiens, UniProt P50406); assay: Displacement of [3H]LSD from human 5HT6 receptor expressed in HeLa cells; assay type: cell-based
# Chain of 5-hydroxytryptamine receptor 6 (P50406 whole entry): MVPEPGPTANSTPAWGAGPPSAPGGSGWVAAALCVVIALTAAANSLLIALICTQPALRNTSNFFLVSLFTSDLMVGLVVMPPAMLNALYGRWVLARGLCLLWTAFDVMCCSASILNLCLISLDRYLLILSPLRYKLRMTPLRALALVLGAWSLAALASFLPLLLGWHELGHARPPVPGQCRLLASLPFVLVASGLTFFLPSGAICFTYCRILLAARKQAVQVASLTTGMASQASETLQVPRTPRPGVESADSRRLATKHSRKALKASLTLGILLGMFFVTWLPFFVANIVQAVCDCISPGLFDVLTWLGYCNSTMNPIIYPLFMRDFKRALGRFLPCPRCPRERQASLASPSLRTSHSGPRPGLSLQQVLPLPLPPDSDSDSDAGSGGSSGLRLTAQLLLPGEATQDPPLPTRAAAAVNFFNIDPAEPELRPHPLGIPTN
# Procedure, shortened: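 HeLa-cell membranes with 1.8 nM [3H]LSD in 0.25 mL 50 mM Tris·HCl pH 7.4, 10 mM MgCl2, 0.5 mM EDTA. Incubated 60 min at 37 °C. Terminated by filtration through GF/C filters presoaked in 0.3% polyethylenimine. Methiothepin used for nonspecific binding.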
# [5] = molecular target: 5-hydroxytryptamine receptor 7 (Homo sapiens, UniProt P34969); assay: Displacement of [3H]LSD from human recombinant 5HT7 receptor expressed in CHO cell membrane; assay type: cell membranes
# Chain of 5-hydroxytryptamine receptor 7 (P34969 whole entry): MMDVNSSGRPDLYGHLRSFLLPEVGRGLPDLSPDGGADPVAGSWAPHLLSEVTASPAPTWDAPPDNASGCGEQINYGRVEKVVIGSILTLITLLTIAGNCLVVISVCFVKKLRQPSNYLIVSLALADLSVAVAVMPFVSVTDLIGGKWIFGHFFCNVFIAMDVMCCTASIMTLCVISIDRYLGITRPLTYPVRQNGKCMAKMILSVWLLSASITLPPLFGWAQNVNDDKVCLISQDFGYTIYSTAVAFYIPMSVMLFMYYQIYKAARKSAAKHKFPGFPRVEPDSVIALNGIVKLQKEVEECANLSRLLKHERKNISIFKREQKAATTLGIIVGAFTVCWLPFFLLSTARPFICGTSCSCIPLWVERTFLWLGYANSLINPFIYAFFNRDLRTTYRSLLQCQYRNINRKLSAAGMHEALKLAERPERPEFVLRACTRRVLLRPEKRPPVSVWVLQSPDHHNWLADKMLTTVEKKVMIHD
# Procedure, shortened: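 Membranes incubated with 3 nM [3H]LSD in 0.25 mL 50 mM Tris·HCl pH 7.4, 10 mM MgCl2, 0.5 mM EDTA, 90 min at 27 °C. Filtered on GF/C presoaked in 0.3% PEI and counted. Nonspecific binding with 0.5 uM methiothepin. 7-8 concentrations tested in duplicate, three assays. IC50 from nonlinear regression.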
Structure (SMILES),IC50 [1] [nM],IC50 [2] [nM],IC50 [3] [nM],IC50 [4] [nM],IC50 [5] [nM]
COc1ccc(S(=O)(=O)NCCCN2CCN(c3ccccc3OC)CC2)cc1,272,5170,9670,> 10000,
COc1ccc(S(=O)(=O)NCCCN2CCN(c3ccc(Cl)c(Cl)c3)CC2)cc1,,,,,103
O=S(=O)(NCCCN1CCN(Cc2ccccc2)CC1)c1ccccc1,,,,,949
COc1ccc(S(=O)(=O)NC(C)CCN2CCN(c3ccccc3OC)CC2)cc1 (stereo not given),,,,,580
COc1cccc(N2CCN(CCCNS(=O)(=O)c3ccc4ccccc4c3)CC2)c1,,,,,223
COc1ccc(S(=O)(=O)NCCCN2CCN(c3cccc(C(F)(F)F)c3)CC2)cc1,44,352,57,2840,89
COc1ccc(S(=O)(=O)NCCCN2CCN(c3ccc([N+](=O)[O-])cc3)CC2)cc1,,,,,> 10000
COc1ccc(S(=O)(=O)NCCCN2CCN(c3cccc(OC)c3)CC2)cc1,,,,,339
COc1ccc(N2CCN(CCCNS(=O)(=O)c3ccc(OC)cc3)CC2)cc1,,,,,9310
COc1ccc(S(=O)(=O)NCCCN2CCN(c3ccc(F)cc3)CC2)cc1,39,74,4890,> 10000,47
COc1ccc(N2CCN(CCCNS(=O)(=O)c3ccc4ccccc4c3)CC2)cc1,,,,,3240
O=S(=O)(NCCCN1CCN(c2ccccc2F)CC1)c1ccc2ccccc2c1,,,,,140
O=S(=O)(NCCCN1CCN(Cc2ccccc2)CC1)c1ccc2ccccc2c1,,,,,476
O=S(=O)(NCCCN1CCN(c2ccc(Cl)c(Cl)c2)CC1)c1ccc2ccccc2c1,215,19,215,768,124
COc1ccc(S(=O)(=O)NC(C)CCN2CCN(c3cccc(C(F)(F)F)c3)CC2)cc1 (stereo not given),39,1820,1350,6920,107
O=S(=O)(NCCCN1CCN(c2ccc(F)cc2)CC1)c1ccc2ccccc2c1,,,,,53
COc1ccc(S(=O)(=O)NCCCN2CCN(C(=O)c3ccco3)CC2)cc1,,,,,> 10000
O=S(=O)(NCCCN1CCN(c2cccc(C(F)(F)F)c2)CC1)c1ccc2ccccc2c1,29,95,91,1960,12
COc1ccc(S(=O)(=O)NC(C)CCN2CCN(c3ccc(F)cc3)CC2)cc1 (stereo not given),,,,,373
O=S(=O)(NCCCN1CCN(c2ccc(C(F)(F)F)cc2)CC1)c1ccc2ccccc2c1,,,,,567
COc1ccc(S(=O)(=O)NC(C)CCN2CCN(c3ccccc3)CC2)cc1 (stereo not given),,,,,377
COc1ccc(S(=O)(=O)NCCCN2CCN(c3ccc(C(C)=O)cc3)CC2)cc1,,,,,> 10000
COc1ccc(S(=O)(=O)NCCCN2CCN(C(=O)OCc3ccccc3)CC2)cc1,,,,,> 10000
COc1ccccc1N1CCN(CCCNS(=O)(=O)c2ccc3ccccc3c2)CC1,4.6,85,241,2630,20
COc1ccc(S(=O)(=O)NCCCN2CCN(c3ccccc3F)CC2)cc1,,,,,289
O=S(=O)(NCCCN1CCN(c2ccccc2)CC1)c1ccc2ccccc2c1,,,,,681
COc1ccc(S(=O)(=O)NCCCN2CCN(c3ccc(C(F)(F)F)cc3)CC2)cc1,,,,,384
COc1ccc(S(=O)(=O)NCCCN2CCN(c3ccccc3)CC2)cc1,,,,,> 10000
